This is an account of results in ChEMBL document CHEMBL1124926, “Structure-activity relationships of antifilarial antimycin analogues: a multivariate pattern recognition study” (J Med Chem, 1990).

Structures are written as SMILES.

A short description of data set [1]: Negative log transformed activity. In kind it is ADME. More on the design: unit not given here.
Another data set deals with Acanthocheilonema viteae. The data set can be described thus: In vitro macrofilaricidal activity against Dipetalonema viteae was determined using the leakage of incorporated radiolabeled adenine method. In kind it is functional, organism-based. A digest of the protocol:
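D. viteae adult females were labelled with radiolabelled adenine, then exposed for 120 h to concentrations descending from 10 μM in serum-free Eagle's minimal essential medium. Viability was scored as leakage of incorporated label into the medium, and the EC50 was the concentration releasing 50% of the adenine taken up.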

The test system of data set [2] is Brugia pahangi. Description: (§1) In vivo percent reduction of Brugia pahangi worm in gerbils. The data set is classed as functional. More on the design: concentration or dose not given beside the values. A digest of the protocol: (§2)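 Animals were autopsied 35 days after the final dose, and worm recoveries were compared with those from untreated controls.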
The subject of data set [3] is Brugia pahangi. Described as §1. In kind it is functional. A digest of the protocol:
as §2

For data set [4], the system named is Brugia pahangi. The data set can be described thus: In vivo percent reduction of Brugia pahangi worm in gerbils; Some toxicity. The data set is classed as functional. A digest of the protocol:
as §2

A word on the EC50: it is the concentration needed to bring the measured effect to its halfway point. For the compound `COc1ccc(Oc2ccc(NC(=O)c3cc([N+](=O)[O-])ccc3O)cc2Cl)cc1`, the “-Log activity” value in data set [1] is recorded as 0.77. Also, it took 170 nM to reach a half-maximal effect in the data set with Acanthocheilonema viteae (EC50). For the same compound, the Worm reduction in the data set on Brugia pahangi [2] was found to be 61%.
Consider `CCCCCCCCCCCCCCNC(=O)c1cc(Cl)cc([N+](=O)[O-])c1O`, for which the “-Log activity” value in data set [1] worked out at 1.36. In the data set with Acanthocheilonema viteae, this compound returned a half-maximal effective concentration (EC50) of 43.5 nM.
Take `O=C(c1ccc(Cl)cc1)c1cc([N+](=O)[O-])ccc1O`: the “-Log activity” value in data set [1] stood at 0.48. In the data set with Acanthocheilonema viteae, this compound yielded an EC50 of 330 nM. The compound further yielded a Worm reduction in the data set with Brugia pahangi [2] of 61%.
Turning to `CC(C)(C)c1ccc(NC(=O)c2cc([N+](=O)[O-])ccc2O)cc1`, the “-Log activity” value in data set [1] came out at 0.23. The compound further came in with a concentration for a half-maximal effect (EC50) in the data set with Acanthocheilonema viteae of 590 nM. The Worm reduction with Brugia pahangi [2] came out at 44%.
Consider `O=C(Nc1ccc(Oc2ccc(C(F)(F)F)cc2)cc1)c1cc([N+](=O)[O-])ccc1O`, for which the “-Log activity” value in data set [1] was 1.02. A half-maximal response with Acanthocheilonema viteae (EC50) required 95 nM. This compound also displayed a Worm reduction with Brugia pahangi [2] of 72%.
In the case of `CSc1ccc(O)c(C(=O)Nc2ccc(Oc3ccc(Cl)cc3)c(Cl)c2)c1`, the “-Log activity” value in data set [1] amounted to 0.32. In the data set on Acanthocheilonema viteae, the response was half-maximal at 480 nM (EC50). In the data set with Brugia pahangi [2], this compound came in with a Worm reduction of 58%.
On to `O=C(Nc1ccc(Oc2ccc(Cl)cc2)c(Cl)c1)c1cc([N+](=O)[O-])ccc1O`, for which the “-Log activity” value in data set [1] is 1.4. In the data set on Acanthocheilonema viteae, this compound gave a half-maximal effective concentration (EC50) of 40 nM. This compound came in with a Worm reduction in the data set with Brugia pahangi [2] of 80.6%.
Consider `O=C(Nc1ccc(Nc2ccc(Cl)cc2)c(Cl)c1)c1cc([N+](=O)[O-])ccc1O`, for which, in data set [1], the “-Log activity” value was found to be 0.43. This compound displayed an EC50 with Acanthocheilonema viteae of 370 nM. Besides, the Worm reduction with Brugia pahangi [2] is given as 48%.
In the same order, the values of `O=C(Nc1ccc(Oc2ccc([N+](=O)[O-])cc2Cl)cc1)c1cc([N+](=O)[O-])ccc1O` are 0.92, 120 nM and 70%.
Regarding `CCCCCCNC(=O)c1cccc(NC=O)c1O`, the “-Log activity” value in data set [1] is given as -1. In the data set with Acanthocheilonema viteae, the half-maximal effective concentration (EC50) was more than 10000 nM.
On to `CS(=O)(=O)c1cccc(C(=O)Nc2ccc(Oc3ccc(Cl)cc3)c(Cl)c2)c1O`, for which the “-Log activity” value in data set [1] amounted to 0.3. In the data set on Acanthocheilonema viteae, this compound yielded a concentration giving a half-maximal response (EC50) of 500 nM. The Worm reduction with Brugia pahangi [2] was determined as 42%.
Regarding `CCCCCCCCCCCCCCNC(=O)c1cc([N+](=O)[O-])ccc1O`, the “-Log activity” value in data set [1] was 0.89. The half-maximal effective concentration (EC50) with Acanthocheilonema viteae was found to be 128 nM.
As for `C[S+]([O-])c1ccc(O)c(C(=O)Nc2ccc(Oc3ccc(Cl)cc3)c(Cl)c2)c1` (centres undefined), the “-Log activity” value in data set [1] is listed as -0.88. This compound also showed a half-maximal effective concentration (EC50) in the data set on Acanthocheilonema viteae of 7500 nM. The same compound yielded a Worm reduction with Brugia pahangi [2] of 84%.
Turning to `O=CNc1cccc(C(=O)Nc2ccc(Oc3ccc(Cl)cc3)c(Cl)c2)c1O`, the “-Log activity” value in data set [1] was -0.38. The same compound showed an EC50 in the data set with Acanthocheilonema viteae of 2400 nM.
For `CCCCCCCCCCCCCCNC(=O)c1cccc(NC(C)=O)c1O`, the “-Log activity” value in data set [1] is listed as -0.9. In the data set with Acanthocheilonema viteae, this compound yielded a concentration for a half-maximal effect (EC50) of 8000 nM.
In the same order, the values of `O=C(Nc1ccc(Oc2ccc(Cl)cc2)c(Cl)c1)c1cccc([N+](=O)[O-])c1O` are 0.82 and 150 nM.
Consider `O=C(Nc1ccc(Sc2ccc(Cl)cc2)c(Cl)c1)c1cc([N+](=O)[O-])ccc1O`, for which the “-Log activity” value in data set [1] stood at 1.36. In the data set with Acanthocheilonema viteae, this compound yielded a half-maximal effective concentration (EC50) of 44 nM. Further, the Worm reduction in the data set with Brugia pahangi [2] is 70%.
Regarding `O=C(Nc1ccc(C(=O)c2ccc(Cl)cc2)c(Cl)c1)c1cc([N+](=O)[O-])ccc1O`, in data set [1], the “-Log activity” value was found to be 1.13. This compound also came in with an EC50 with Acanthocheilonema viteae of 74 nM. The compound also displayed a Worm reduction with Brugia pahangi [2] of 14%.
In the same order, the values of `O=C(Nc1ccc(C(O)c2ccccc2)cc1)c1cc([N+](=O)[O-])ccc1O` (centres undefined) are -1, more than 10000 nM and 39%.
In the same order, the values of `O=C(Nc1ccc(Oc2ccccc2)cc1)c1cc([N+](=O)[O-])ccc1O` are 0.1, 800 nM and 89%.
Regarding `CCCCCCCCCCCCCCCCNC(=O)c1cccc([N+](=O)[O-])c1O`, in data set [1], the “-Log activity” value was -0.04. In the data set with Acanthocheilonema viteae, the half-maximal effective concentration (EC50) is 1100 nM.
The like results for `CCCCCCCCNC(=O)c1cccc(NC=O)c1O` were, in that order, -0.41 and 2600 nM.
On to `CSc1cccc(C(=O)Nc2ccc(Oc3ccc(Cl)cc3)c(Cl)c2)c1O`, for which the “-Log activity” value in data set [1] worked out at 0.42. In the data set on Acanthocheilonema viteae, this compound displayed an EC50 of 380 nM. Further, the Worm reduction in the data set on Brugia pahangi [2] was 52%.
In the same order, the values of `O=C(Nc1ccc(Oc2cccc(C(F)(F)F)c2)cc1)c1cc([N+](=O)[O-])ccc1O` are 1.03, 94 nM and 80%.
The like results for `N#Cc1ccc(O)c(C(=O)Nc2ccc(Oc3ccc(Cl)cc3)c(Cl)c2)c1` were, in that order, 1.84, 14.5 nM and 17%.
As for `CCCCCCCCCCCCNC(=O)c1cc([N+](=O)[O-])ccc1O`, in data set [1], the “-Log activity” value was found to be 1.41. Besides, the concentration for a half-maximal effect (EC50) in the data set with Acanthocheilonema viteae came out at 39 nM. This compound had a Worm reduction with Brugia pahangi [2] of 0%.
The like results for `O=C(Nc1ccc(Oc2cccc(C(F)(F)F)c2)c(Cl)c1)c1cc([N+](=O)[O-])ccc1O` were, in that order, 1.07, 85 nM and 74%.
As for `CCCCCCCCCCCCCCNC(=O)c1cccc(NC=O)c1O`, the “-Log activity” value in data set [1] was -0.85. Besides, the Worm reduction in the data set with Brugia pahangi [3] amounted to 80%. In addition, in the data set with Acanthocheilonema viteae, a half-maximal response (EC50) required 7000 nM.
Consider `O=C(Nc1ccc(Oc2ccc(SC(F)(F)F)cc2)c(Cl)c1)c1cc([N+](=O)[O-])ccc1O`, for which the “-Log activity” value in data set [1] was determined as 1.55. Also, the Worm reduction in the data set with Brugia pahangi [4] was 85%. In the data set with Acanthocheilonema viteae, this compound came in with an EC50 of 28 nM.
With `CS(=O)(=O)c1ccc(O)c(C(=O)Nc2ccc(Oc3ccc(Cl)cc3)c(Cl)c2)c1`, the “-Log activity” value in data set [1] is reported as 0. Also, the EC50 in the data set on Acanthocheilonema viteae came to 1000 nM. The same compound showed a Worm reduction with Brugia pahangi [2] of 28%.
With `CCCCCCCCCCCCCCNC(=O)c1cccc([N+](=O)[O-])c1O`, in data set [1], the “-Log activity” value is recorded as 0.82. In addition, the midpoint of the response with Acanthocheilonema viteae, the EC50, lay at 152 nM.
